Reference: ChEMBL document CHEMBL5653611, “A combination of H2A.Z and H4 acetylation recruits Brd2 to chromatin during transcriptional activation” (PLoS Genet, 2012)
The source made the active and inactive calls.

Assays:
HEK-293T [1] = assay: Effect on human 293T cells assessed as increase in histone acetylation at 200 nM for 2 hrs by Western blotting analysis; format: functional, cell-based
How it was run: (§1)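 293T cells transfected with Flag-H2A.Z or Flag-H2A (for line 5, co-transfected with YFP-Brd2), treated with 200 nM for 2 hrs (DMSO vehicle) before harvest. Read-out by Western blot of input and of Flag IP of MNase-digested mononucleosomes, overnight at 4°C on M2-agarose.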

HEK-293T [2] = assay: Effect on human 293T cells expressing YFP-Brd2 assessed as increase in protein immunoprecipitated cells at 200 nM for 2 hrs; format: functional, cell-based; how it was run: as §1
HEK293T = assay: Binding affinity to Brd2-H2A.Z protein-protein interaction in human 293T cells at 200 nM for 2 hrs by Western blotting analysis; format: cell-based; how it was run: as §1
LNCaP [3] = assay: Effect on human LNCaP cells assessed as decrease in PSA mRNA expression pretreated with compound for 24 hrs followed by androgen stimulation for 24 hrs by RT-qPCR analysis; format: functional, cell-based; conditions: dose 125-500 nM
How it was run: (§2)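 LNCaP cells grown 72 hrs in phenol-red-free RPMI with 5% charcoal-stripped FBS, pretreated with compound, then stimulated with 10 nM DHT (ethanol vehicle for controls). Transcript levels measured by RT-qPCR.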

LNCaP [4] = assay: Inhibition of Brd2-KLK2 protein-protein interaction in DHT stimulated human LNCaP cells at 125 to 250 nM measured for 60 mins by ChIP analysis; format: cell-based; conditions: dose 125-250 nM
How it was run: (§3)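 LNCaP cells held 72 hrs in phenol-red-free RPMI with 5% charcoal-stripped FBS, pretreated with compound, then stimulated with 10 nM DHT (ethanol control). Brd2 occupancy at enhancer and promoter regions measured by ChIP 60 min after stimulation.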

LNCaP [5] = assay: Effect on human LNCaP cells assessed as decrease in KLK2 mRNA expression pretreated with compound for 24 hrs followed by androgen stimulation for 24 hrs by RT-qPCR analysis; format: functional, cell-based; conditions: dose 125-500 nM; how it was run: as §2
LNCaP [6] = assay: Antiproliferative activity against human LNCaP cells for 24 hrs by MTS assay; format: functional, cell-based; conditions: dose 125-500 nM
How it was run: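 LNCaP cells seeded in 96-well plates and grown 24 hrs, then exposed to a range of concentrations (DMSO vehicle control) for 24 hrs. MTS reagent added and absorbance read at 490 nm.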

LNCaP [7] = assay: Effect on DHT stimulated human LNCaP cells assessed as decrease in histone acetylation at 125 to 250 nM measured for 60 mins by ChIP analysis; format: functional, cell-based; conditions: dose 125-250 nM
LNCaP [8] = assay: Inhibition of Brd2-PSA protein-protein interaction in DHT stimulated human LNCaP cells at 125 to 250 nM measured for 60 mins by ChIP analysis; format: cell-based; conditions: dose 125-250 nM; how it was run: as §3
LNCaP [9] = assay: Inhibition of Brd2-H2A.Z protein-protein interaction in human LNCaP cells at 125 to 250 nM by Western blotting analysis; format: cell-based; conditions: dose 125-250 nM

CC(/C=C/C(=O)NO)=C\[C@@H](C)C(=O)c1ccc(N(C)C)cc1
active: Activity (HEK-293T [1]) | Activity (HEK-293T [2]) | Activity (HEK293T)

Cc1sc2c(c1C)C(c1ccc(Cl)cc1)=N[C@@H](CC(=O)OC(C)(C)C)c1nnc(C)n1-2
active: Activity (LNCaP [3]) Dose-Dependent Effect | inhibition (LNCaP [4]) | Activity (LNCaP [5]) Dose-Dependent Effect | Activity (LNCaP [6]) Dose-Dependent Effect | Activity (LNCaP [7]) | inhibition (LNCaP [8]) | inhibition (LNCaP [9])
